# Published values of several laboratories.
# Protocols differ between the studies behind these lines.
# Target: Tyrosine-protein kinase receptor UFO (AXL, Homo sapiens, UniProt P30530)
# Sequence (P30530 26-894, as in one of the studies): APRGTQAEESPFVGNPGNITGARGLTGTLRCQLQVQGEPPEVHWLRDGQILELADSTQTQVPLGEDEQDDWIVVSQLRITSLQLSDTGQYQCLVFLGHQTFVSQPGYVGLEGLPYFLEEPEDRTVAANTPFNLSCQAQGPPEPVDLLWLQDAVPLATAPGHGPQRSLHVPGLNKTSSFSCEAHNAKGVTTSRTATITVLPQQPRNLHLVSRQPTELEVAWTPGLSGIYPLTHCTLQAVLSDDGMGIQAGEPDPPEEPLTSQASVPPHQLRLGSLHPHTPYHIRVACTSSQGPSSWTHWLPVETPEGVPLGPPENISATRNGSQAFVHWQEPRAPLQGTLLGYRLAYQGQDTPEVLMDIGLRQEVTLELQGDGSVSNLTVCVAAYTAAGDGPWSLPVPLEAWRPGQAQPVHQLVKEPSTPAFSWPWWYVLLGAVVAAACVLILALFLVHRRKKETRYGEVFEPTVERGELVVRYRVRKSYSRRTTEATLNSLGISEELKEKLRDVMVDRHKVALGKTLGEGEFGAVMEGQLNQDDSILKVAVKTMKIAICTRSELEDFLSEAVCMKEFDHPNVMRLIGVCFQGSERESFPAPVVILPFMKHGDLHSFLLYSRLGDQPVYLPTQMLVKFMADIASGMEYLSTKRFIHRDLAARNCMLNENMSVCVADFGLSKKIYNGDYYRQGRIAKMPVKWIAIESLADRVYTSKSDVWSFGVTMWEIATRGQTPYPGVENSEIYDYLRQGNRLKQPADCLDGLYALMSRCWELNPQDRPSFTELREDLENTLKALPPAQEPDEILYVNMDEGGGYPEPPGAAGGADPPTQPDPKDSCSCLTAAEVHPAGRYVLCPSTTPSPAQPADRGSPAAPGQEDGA
SMILES,effect on,mode,method,concentration,measurement,result
CS(=O)(=O)c1ccccc1Nc1nc(Nc2ccnc(CO)c2)ncc1Cl,enzyme activity,inhibitor,,1 µM,remaining activity,4.41%
COc1ccc2[nH]c3c4[nH]c5ccc(OC)cc5c4c4c(c3c2c1)C(=O)NC4=O,binding,,competition with immobilised ligand,1 µM,remaining binding,30%
CCCCC(=O)Nc1ccc(-c2ccc3ncn(CCC)c(=O)c3c2)cn1,binding,,competition with immobilised ligand,0.5 µM,remaining binding,95%
CC#CC(=O)N1CCC[C@H]1c1nc(-c2ccc(C(=O)Nc3ccccn3)cc2)c2c(N)nccn12,enzyme activity,inhibitor,,1 µM,inhibition,5%
CS(=O)(=NC#N)c1ccccc1Nc1nc(Nc2ccc(CO)nc2)ncc1Cl (centres unmarked),enzyme activity,inhibitor,,1 µM,remaining activity,14.9%
C[C@]1(O)CCCN(c2nc(Nc3ccc(S(=O)(=O)N[C@H]4CC[C@H](CN5CCN(c6ccc(C7CCC(=O)NC7=O)cc6F)CC5)CC4)cc3F)ncc2C(F)(F)F)C1 (some centres unmarked),binding,,competition with immobilised ligand,1 µM,remaining binding,40%
COc1ccc2oc(-c3ccc4nc(N)oc4c3)c/c(=N\c3ccccc3NC(=O)CCN)c2c1,binding,,,1 µM,remaining binding,96%
C1=C/COCc2cc(ccc2OCCN2CCCC2)Nc2nccc(n2)-c2cccc(c2)COC/1,binding,,,0.1 µM,remaining binding,38%
CNC(=O)c1ccccc1Nc1nc(Nc2ccc(CO)nc2)ncc1Cl,enzyme activity,inhibitor,,1 µM,remaining activity,2.06%
Cc1ccc(NC(=O)c2ccnc(C(F)(F)F)c2)cc1-c1cc(OCCO)nc(N2CCOCC2)c1,binding,,competition with immobilised ligand,1 µM,remaining binding,90%
CNC(=O)c1ccccc1Nc1nc(Nc2ccc(CO)cc2)ncc1Cl,enzyme activity,inhibitor,,1 µM,remaining activity,1.13%
CO[C@@H]1[C@H](N(C)C(=O)c2ccccc2)C[C@H]2O[C@]1(C)n1c3ccccc3c3c4c(c5c6ccccc6n2c5c31)C(=O)NC4,enzyme activity,inhibitor,,1 µM,inhibition,92%
N#Cc1ccc(NC(=O)Nc2ccccc2)cc1,cell-free assay,,competition with immobilised ligand,25 µM,remaining binding,100%
CNS(=O)(=O)c1ccc(Nc2ncc(C(F)(F)F)c(N3CCC[C@](C)(O)C3)n2)c(C)c1,binding,,competition with immobilised ligand,1 µM,remaining binding,70%
